We go through 1 molecule from ChEMBL document CHEMBL1124067, “Design of potent cyclic gonadotropin releasing hormone antagonists” (J Med Chem, 1988).

Holding throughout (assay type): functional
Assay [1] relates to Rattus norvegicus. Description: Effect of oral administration of compound (3 mg) on LH secretion by castrated male rats; ng of LH/mL. Summed up: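 Adult Sprague-Dawley male rats, castrated under light ether anesthesia 7-10 days before assay. Peptide dissolved in 2 N HOAc, then diluted in 0.1% BSA-0.04 M phosphate buffer pH 7.4. Given by gavage tube (0.5 mL) under ether. Blood sampled before treatment and 5 h after. Plasma LH in ng/mL, mean ± SEM, five rats per treatment.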

For assay [2], the species on record is Rattus norvegicus. Description: Effect on GnRH-induced LH secretion in intact male rats at 100 ug of compound along with 50 ng of GnRH; ng of LH/mL. Summed up:
(§1)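 Intact adult male Sprague-Dawley rats. Antagonist injected iv into the jugular vein (1 mL) under ether, immediately before GnRH. Peptide dissolved in 2 N HOAc, then diluted in 0.1% BSA-0.04 M phosphate buffer pH 7.4. Blood taken 10 min after injection. Plasma LH in ng/mL ± SEM, six rats per treatment.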

For assay [3], the species on record is Rattus norvegicus. In words: Effect on GnRH-induced LH secretion in intact male rats at 25 ug of compound along with 50 ng of GnRH; ng of LH/mL. In outline: as §1
The test system of assay [4] is Rattus norvegicus. Description: In vivo antiovulatory assay (AOA) carried out in rats injected sc. In outline:
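Antiovulatory assay following Corbin and Beattie. Cycling rats injected sc at noon on proestrus with peptide dissolved in saline (200 μL). Dose in micrograms; read-out is the number of rats ovulating out of the total.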

The structures appear in SMILES notation. Values joined by “and” are separate entries in the source; they are usually repeats but may differ in a detail not shown here. Equal values may be shown once. Positions of bridges follow the written chain, without caps; N, C: chain ends. Non-standard residues stand in square brackets, D forms with d. Residues, ends and D or L forms follow the SMILES beside them. dPhe(4-Cl) = N[C@H](Cc1ccc(Cl)cc1)C(=O)O; d2Nal = N[C@H](Cc1ccc2ccccc2c1)C(=O)O; d3Pal = N[C@H](Cc1cccnc1)C(=O)O

As to `CC(=O)N[C@H](Cc1ccc2ccccc2c1)C(=O)N[C@H](Cc1ccc(Cl)cc1)C(=O)N[C@H](Cc1cccnc1)C(=O)N[C@H]1CSSC[C@@H](C(N)=O)NC(=O)[C@@H]2CCCN2C(=O)[C@H](CCCNC(=N)N)NC(=O)[C@H](CC(C)C)NC(=O)[C@@H](Cc2cccnc2)NC(=O)[C@H](CCCNC(=N)N)NC1=O` (Ac-[d2Nal][dPhe(4-Cl)][d3Pal]CR[d3Pal]LRPC-NH2; disulfide 4-10), the Activity in assay [1] is reported as 8.31; in assay [2], 1.4; in assay [3], 1.62. Also, in assay [4], the Dose is 10 µg and 25 µg.
